Results reported in ChEMBL document CHEMBL1129565, “Selective inhibitors of monoamine oxidase. 3. Structure-activity relationship of tricyclics bearing imidazoline, oxadiazole, or tetrazole groups” (J Med Chem, 1996).

Experiments:
[1] = molecular target: T1, Amine oxidase [flavin-containing] A (Rattus norvegicus, UniProt P21396); assay: Inhibition of the enzyme Monoamine oxidase A which was not completely reverserved after 24 hr of dialysis after po administration to rat (brain); type: organism-based; settings: in vivo
T1 sequence (P21396 whole entry): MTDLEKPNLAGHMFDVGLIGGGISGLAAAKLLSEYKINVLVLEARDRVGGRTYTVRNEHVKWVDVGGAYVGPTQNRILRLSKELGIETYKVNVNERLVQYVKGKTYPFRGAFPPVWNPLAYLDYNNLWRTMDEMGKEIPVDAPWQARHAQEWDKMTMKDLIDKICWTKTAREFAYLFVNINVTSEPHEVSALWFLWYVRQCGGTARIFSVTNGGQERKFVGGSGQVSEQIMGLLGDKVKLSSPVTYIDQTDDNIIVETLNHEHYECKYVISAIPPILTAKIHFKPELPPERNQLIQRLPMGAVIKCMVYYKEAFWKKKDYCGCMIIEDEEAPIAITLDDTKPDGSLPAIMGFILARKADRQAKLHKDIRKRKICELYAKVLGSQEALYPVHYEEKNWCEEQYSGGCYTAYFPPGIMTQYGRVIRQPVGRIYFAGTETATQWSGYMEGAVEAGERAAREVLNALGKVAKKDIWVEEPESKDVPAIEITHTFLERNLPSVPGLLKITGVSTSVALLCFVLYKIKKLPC

[2] = molecular target: T2, Amine oxidase [flavin-containing] B (Rattus norvegicus, UniProt P19643); assay: Inhibitory activity against rat brain mitochondrial Monoamine oxidase B at 1 uM
T2 sequence (P19643 whole entry): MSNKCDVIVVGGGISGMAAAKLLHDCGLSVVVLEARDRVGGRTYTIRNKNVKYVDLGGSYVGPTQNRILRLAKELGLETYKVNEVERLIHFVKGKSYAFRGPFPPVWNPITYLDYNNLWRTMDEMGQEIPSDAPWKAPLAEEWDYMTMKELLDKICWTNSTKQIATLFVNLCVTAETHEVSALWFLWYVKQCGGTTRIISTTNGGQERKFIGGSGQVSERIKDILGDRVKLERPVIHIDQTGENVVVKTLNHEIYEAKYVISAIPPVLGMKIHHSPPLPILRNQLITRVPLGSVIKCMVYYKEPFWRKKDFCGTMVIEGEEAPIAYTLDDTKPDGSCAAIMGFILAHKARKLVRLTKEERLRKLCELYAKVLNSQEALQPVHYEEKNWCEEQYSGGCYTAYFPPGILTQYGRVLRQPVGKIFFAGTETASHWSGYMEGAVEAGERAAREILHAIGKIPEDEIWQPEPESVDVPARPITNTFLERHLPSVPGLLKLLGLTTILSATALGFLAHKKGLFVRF
In short: (§1)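 Rat brain mitochondrial MAO extract preincubated with inhibitor 15 min at 37 °C in 50 mM potassium phosphate pH 7.4. [14C]phenethylamine added at 10 μM final, then 20 min incubation. Pargyline 2 mM blanks. Stopped with HCl, products extracted into ethyl acetate/toluene and counted radiometrically. Triplicates; IC50 from mean % inhibition vs log concentration.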

[3] = molecular target: T1, Amine oxidase [flavin-containing] A; assay: Inhibitory concentration against rat brain mitochondrial monoamine oxidase A
In short: as §1, with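 “[3H]serotonin” for “[14C]phenethylamine”, “0.2” for “10”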

[4] = molecular target: T1, Amine oxidase [flavin-containing] A; assay: Inhibitory concentration against rat brain mitochondrial Monoamine oxidase A at 1 uM
In short: as §1, with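 “[3H]serotonin” for “[14C]phenethylamine”, “0.2” for “10”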

[5] = molecular target: T2, Amine oxidase [flavin-containing] B; assay: Inhibitory activity against rat brain mitochondrial Monoamine oxidase B at < 1 uM; in short: as §1
[6] = molecular target: T1, Amine oxidase [flavin-containing] A; assay: Inhibitory concentration against rat brain mitochondrial Monoamine oxidase A at <1 uM
In short: as §1, with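 “[3H]serotonin” for “[14C]phenethylamine”, “0.2” for “10”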

[7] = molecular target: T2, Amine oxidase [flavin-containing] B; assay: Inhibitory activity against rat brain mitochondrial Monoamine oxidase B; in short: as §1
[8] = molecular target: T1, Amine oxidase [flavin-containing] A; assay: Inhibition of the enzyme Monoamine oxidase A which was not completely reverserved after 24 hr of dialysis
In short: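 Reversibility: MAO extract preincubated with or without inhibitor 15 min at 37 °C, in duplicate, then dialysed 24 h at 4 °C with shaking against 0.1 M potassium phosphate pH 7.4, 5% sucrose, 1 mM dithiothreitol, buffer changed ca. 3 and 19 h. Undialysed portions held at 4 °C; both assayed together for MAO activity.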

[9] = molecular target: T2, Amine oxidase [flavin-containing] B; assay: Inhibitory activity against rat brain mitochondrial Monoamine oxidase B at 0.1 uM; in short: as §1
[10] = molecular target: T1, Amine oxidase [flavin-containing] A; assay: Inhibitory concentration against rat brain mitochondrial Monoamine oxidase A at 0.1 uM
In short: as §1, with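 “[3H]serotonin” for “[14C]phenethylamine”, “0.2” for “10”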

[11] = molecular target: T2, Amine oxidase [flavin-containing] B; assay: Inhibitory activity against rat brain mitochondrial Monoamine oxidase B at 0.3 uM; in short: as §1
[12] = molecular target: T2, Amine oxidase [flavin-containing] B; assay: Inhibitory activity against rat brain mitochondrial Monoamine oxidase B at 10 uM; in short: as §1
[13] = molecular target: T1, Amine oxidase [flavin-containing] A; assay: Inhibition of the enzyme MAO A which was not completely reverserved after 24 hr of dialysis after po administration to rat (brain); type: organism-based; settings: in vivo
[14] = molecular target: T1, Amine oxidase [flavin-containing] A; assay: Ex vivo value for inhibition of MAO A of rats sacrificed 2 hr after po administration; type: organism-based
In short: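 Rats dosed orally, killed 2 h later; brain MAO A inhibition then measured ex vivo.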

| inhibition at 1 µM [2] [%] | IC50 [3] [nM] | inhibition at 1 µM [4] [%] | Structure (SMILES) | also measured |
| --- | --- | --- | --- | --- |
| 11 | 300 | – | NCCNc1ccc2c(c1)C(=O)c1ccc(C3=NCCN3)cc1S2(=O)=O | Reversible [1]: 20% |
| 10 | – | 12 | O=C1c2ccc(C3=NCCN3)cc2S(=O)(=O)c2cc(C(F)(F)F)ccc21 | – |
| 10 | – | 7 | O=c1c2ccccc2sc2c(C3=NCCN3)cccc12 | – |
| 10 | – | 20 | O=S1(=O)c2ccccc2C(O)c2ccc(C3=NCCN3)cc21 (centres undefined) | – |
| 16 | – | 41 | O=S1(=O)c2ccccc2-c2cc(C3=NCCN3)ccc21 | – |
| – | – | – | CC(=O)N1CCN=C1c1ccc2c(c1)S(=O)(=O)c1ccc(F)cc1C2=O | Inhibition [5]: -11%; Inhibition [6]: 4% |
| 10 | – | 62 | Cc1ccc(C)c2c1[nH]c1ccc(C3=NCCN3)cc12 | – |
| 14 | 1000 | – | O=c1c2ccccc2sc2cc(C3=NCCN3)ccc12 | – |
| 5 | – | 37 | O=C1c2ccccc2S(=O)(=O)c2cc(C3=NCCCN3)ccc21 | – |
| – | 60 | – | CCCOc1ccc2sc3cc(-c4nnc(C)o4)ccc3c(=O)c2c1 | IC50 [7]: 1000 nM; Reversible [8]: 10% |
| – | 100 | – | c1ccc2c(c1)Oc1ccc(C3=NCCN3)cc1S2 | IC50 [7]: 10000 nM; Reversible [8]: 46% |
| 45 | – | 36 | CCn1nnc(-c2ccc3c(c2)S(=O)(=O)c2ccccc2C3=O)n1 | – |
| 9 | – | 20 | c1cc2c3c([nH]c2cc1C1=NCCN1)CCCC3 | – |
| 0 | 10 | – | CCNc1ccc2c(c1)C(=O)c1ccc(C3=NCCN3)cc1S2(=O)=O | Reversible [1]: 0% |
| 5 | – | 53 | Cc1ccc2c(c1)S(=O)(=O)c1cc(C3=NCCN3)ccc1C2=O | – |
| – | – | – | O=c1c2ccc(-c3nnn(CCO)n3)cc2oc2ccc(OCCO)cc12 | Inhibition [5]: 18%; Inhibition [6]: 29% |
| – | – | – | Cn1nnnc1-c1ccc2c(c1)S(=O)(=O)c1ccccc1C2=O | inhibition at 0.1 µM [9]: 1%; inhibition at 0.1 µM [10]: 53% |
| 5 | – | 24 | CC(C)c1ccc2sc3cc(-c4nn[nH]n4)ccc3c(=O)c2c1 | – |
| – | – | 64 | Cn1nnc(-c2ccc3c(=O)c4cc(OCCO)ccc4oc3c2)n1 | Inhibition [5]: 21% |
| – | 40 | – | CCCc1ccc2c(c1)C(=O)c1ccc(C3=NCCN3)cc1S2(=O)=O | inhibition at 0.3 µM [11]: 0%; Reversible [8]: 2% |
| 33 | 10 | – | COc1ccc2c(c1)C(=O)c1ccc(C3=NCCN3)cc1S2(=O)=O | Reversible [8]: 5% |
| 14 | – | 14 | [O-][S+]1c2ccccc2Sc2ccc(C3=NCCN3)cc21 (centres undefined) | – |
| 18 | – | 27 | CN1CCN=C1c1ccc2c(c1)S(=O)(=O)c1ccccc1C2=O | Inhibition ([2]; 1 µM): 11% |
| – | 2 | – | COc1ccc2c(c1)C(=O)c1ccc(-c3nnn(C)n3)cc1S2(=O)=O | IC50 [7]: 60 nM; Reversible [8]: 29% |
| 0 | – | 9 | O=S1(=O)c2ccccc2-c2cc(-c3nn[nH]n3)ccc21 | – |
| – | 10 | – | CCc1ccc2c(c1)C(=O)c1ccc(C3=NCCN3)cc1S2(=O)=O | inhibition at 10 µM [12]: 27%; Reversible [13]: 11%; Ki [14]: 4 nM |
| – | 1000 | – | c1cc2c(cc1C1=NCCN1)Sc1cc(C3=NCCN3)ccc1O2 | IC50 [7]: 10000 nM |
